# Test results reported in ChEMBL document CHEMBL5724801, “EUbOPEN Chemogenomics Library - Multiplex” (2024).
# Where “and” joins values, the source holds several entries; their conditions need not be identical. Identical values can stand only once.
# Test system: Fibroblast
# Test: Multiplex assay against human fibroblast
# Format: toxicity, cell-based
# In short: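 Compound was added to live cells that had been stained at seeding with Hoechst33342, BioTracker Green Microtubule Cytoskeleton Dye, MitoTracker Red and Annexin V Alexa Fluor 680, and imaging followed on a CQ1 microscope at 37°C and 5% CO2. CellPathfinder machine-learning gating divided cells into Hoechst high-intensity objects or normal cells, normal cells into healthy, pyknosed or fragmented nuclei, and pyknosed cells into mitotic or apoptotic. Tubulin, mitochondrial-mass and membrane-permeability phenotypes are per cents of healthy-nucleus cells.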
# [1] = 12 h, 1 µM, compound concentration 1 uM
# [2] = 12 h, 10 µM, compound concentration 10 uM
# [3] = 24 h, 1 µM, compound concentration 1 uM
# [4] = 24 h, 10 µM, compound concentration 10 uM
# [5] = 48 h, 1 µM, compound concentration 1 uM
# [6] = 48 h, 10 µM, compound concentration 10 uM
structure (smiles),measurement,setting,value
O=c1nc2[nH]c3ccccc3nc-2c(=O)[nH]1 [ALLOXAZINE],Population Apoptotic (%),[1],56% and 37%
same,Population Fragmented Nuclei (%),[1],16% and 26%
same,Population Healthy Nuclei (%),[1],67% and 50%
same,Population Hoechst High Intensity Objects (%),[1],5% and 3%
same,Population Membrane Permeable-Phenotype (%),[1],0% and 6%
same,Population Mitochondria Different-Phenotype (%),[1],2% and 3%
same,Population Mitotic Cells (%),[1],43% and 62%
same,Population Normal (%),[1],94% and 96%
same,Population Pyknosed Nuclei (%),[1],16% and 23%
same,Population Tubulin-Different-Phenotype (%),[1],23% and 33%
same,Total Cell Count,[1],193 and 131
same,Population Apoptotic (%),[2],33% and 41%
same,Population Fragmented Nuclei (%),[2],23% and 41%
same,Population Healthy Nuclei (%),[2],60% and 38%
same,Population Hoechst High Intensity Objects (%),[2],4% and 1%
same,Population Membrane Permeable-Phenotype (%),[2],3%
same,Population Mitochondria Different-Phenotype (%),[2],5% and 15%
same,Population Mitotic Cells (%),[2],66% and 58%
same,Population Normal (%),[2],95% and 98%
same,Population Pyknosed Nuclei (%),[2],15% and 20%
same,Population Tubulin-Different-Phenotype (%),[2],23% and 57%
same,Total Cell Count,[2],158 and 86
same,Population Apoptotic (%),[3],52% and 36%
same,Population Fragmented Nuclei (%),[3],17% and 31%
same,Population Healthy Nuclei (%),[3],69% and 41%
same,Population Hoechst High Intensity Objects (%),[3],3% and 4%
same,Population Membrane Permeable-Phenotype (%),[3],0% and 2%
same,Population Mitochondria Different-Phenotype (%),[3],2% and 0%
same,Population Mitotic Cells (%),[3],47% and 63%
same,Population Normal (%),[3],96% and 95%
same,Population Pyknosed Nuclei (%),[3],12% and 27%
same,Population Tubulin-Different-Phenotype (%),[3],21% and 31%
same,Total Cell Count,[3],190 and 114
same,Population Apoptotic (%),[4],47% and 64%
same,Population Fragmented Nuclei (%),[4],19% and 45%
same,Population Healthy Nuclei (%),[4],64% and 32%
same,Population Hoechst High Intensity Objects (%),[4],3%
same,Population Membrane Permeable-Phenotype (%),[4],0%
same,Population Mitochondria Different-Phenotype (%),[4],2% and 7%
same,Population Mitotic Cells (%),[4],52% and 35%
same,Population Normal (%),[4],96%
same,Population Pyknosed Nuclei (%),[4],15% and 21%
same,Population Tubulin-Different-Phenotype (%),[4],22% and 50%
same,Total Cell Count,[4],153 and 82
same,Population Apoptotic (%),[5],71% and 39%
same,Population Fragmented Nuclei (%),[5],14% and 30%
same,Population Healthy Nuclei (%),[5],72% and 48%
same,Population Hoechst High Intensity Objects (%),[5],9% and 3%
same,Population Membrane Permeable-Phenotype (%),[5],0% and 9%
same,Population Mitochondria Different-Phenotype (%),[5],1%
same,Population Mitotic Cells (%),[5],28% and 60%
same,Population Normal (%),[5],90% and 96%
same,Population Pyknosed Nuclei (%),[5],13% and 20%
same,Population Tubulin-Different-Phenotype (%),[5],23% and 56%
same,Total Cell Count,[5],178 and 114
same,Population Apoptotic (%),[6],55% and 45%
same,Population Fragmented Nuclei (%),[6],26% and 49%
same,Population Healthy Nuclei (%),[6],61% and 36%
same,Population Hoechst High Intensity Objects (%),[6],6% and 2%
same,Population Membrane Permeable-Phenotype (%),[6],2% and 3%
same,Population Mitotic Cells (%),[6],44% and 54%
same,Population Normal (%),[6],93% and 97%
same,Population Pyknosed Nuclei (%),[6],11% and 13%
same,Population Tubulin-Different-Phenotype (%),[6],29% and 51%
same,Total Cell Count,[6],164 and 81
CCCCC[C@H](O)/C=C/[C@H]1[C@H](O)CC(=O)[C@@H]1CCCCCCC(=O)O [ALPROSTADIL],Population Apoptotic (%),[1],61% and 43%
same,Population Fragmented Nuclei (%),[1],16% and 23%
same,Population Healthy Nuclei (%),[1],71% and 57%
same,Population Hoechst High Intensity Objects (%),[1],0% and 4%
same,Population Membrane Permeable-Phenotype (%),[1],0% and 10%
same,Population Mitochondria Different-Phenotype (%),[1],1% and 2%
same,Population Mitotic Cells (%),[1],38% and 56%
same,Population Normal (%),[1],99% and 95%
same,Population Pyknosed Nuclei (%),[1],12% and 18%
same,Total Cell Count,[1],150 and 169
same,Population Apoptotic (%),[2],36% and 34%
same,Population Healthy Nuclei (%),[2],75% and 43%
same,Population Membrane Permeable-Phenotype (%),[2],2% and 11%
same,Population Mitochondria Different-Phenotype (%),[2],4% and 1%
same,Population Mitotic Cells (%),[2],63% and 65%
same,Population Normal (%),[2],94% and 83%
same,Population Pyknosed Nuclei (%),[2],17% and 31%
same,Population Tubulin-Different-Phenotype (%),[2],26% and 45%
same,Total Cell Count,[2],136 and 146
same,Population Apoptotic (%),[3],25% and 43%
same,Population Fragmented Nuclei (%),[3],15% and 22%
same,Population Healthy Nuclei (%),[3],73% and 53%
same,Population Hoechst High Intensity Objects (%),[3],0% and 2%
same,Population Membrane Permeable-Phenotype (%),[3],0% and 8%
same,Population Mitochondria Different-Phenotype (%),[3],1% and 8%
same,Population Mitotic Cells (%),[3],75% and 56%
same,Population Normal (%),[3],99% and 97%
same,Population Pyknosed Nuclei (%),[3],10% and 24%
same,Population Tubulin-Different-Phenotype (%),[3],15% and 40%
same,Total Cell Count,[3],147 and 165
same,Population Apoptotic (%),[4],63% and 30%
same,Population Fragmented Nuclei (%),[4],14% and 27%
same,Population Healthy Nuclei (%),[4],69% and 45%
same,Population Membrane Permeable-Phenotype (%),[4],0% and 16%
same,Population Mitochondria Different-Phenotype (%),[4],2% and 3%
same,Population Mitotic Cells (%),[4],36% and 69%
same,Population Normal (%),[4],97% and 86%
same,Population Pyknosed Nuclei (%),[4],15% and 26%
same,Total Cell Count,[4],147 and 157
same,Population Apoptotic (%),[5],32% and 55%
same,Population Fragmented Nuclei (%),[5],18% and 26%
same,Population Healthy Nuclei (%),[5],62% and 51%
same,Population Hoechst High Intensity Objects (%),[5],1% and 3%
same,Population Membrane Permeable-Phenotype (%),[5],1% and 6%
same,Population Mitochondria Different-Phenotype (%),[5],4% and 8%
same,Population Mitotic Cells (%),[5],67% and 44%
same,Population Normal (%),[5],98% and 96%
same,Population Pyknosed Nuclei (%),[5],18% and 21%
same,Population Tubulin-Different-Phenotype (%),[5],30% and 44%
same,Total Cell Count,[5],152 and 162
same,Population Apoptotic (%),[6],62% and 48%
same,Population Fragmented Nuclei (%),[6],11% and 33%
same,Population Healthy Nuclei (%),[6],62% and 44%
same,Population Mitochondria Different-Phenotype (%),[6],7%
same,Population Mitotic Cells (%),[6],37% and 51%
same,Population Normal (%),[6],97% and 83%
same,Population Pyknosed Nuclei (%),[6],26% and 22%
same,Population Tubulin-Different-Phenotype (%),[6],34% and 60%
same,Total Cell Count,[6],144
COC(c1ccccc1)(c1ccccc1)[C@H](Oc1nc(C)cc(C)n1)C(=O)O [AMBRISENTAN],Population Apoptotic (%),[1],68% and 30%
same,Population Fragmented Nuclei (%),[1],13% and 18%
same,Population Healthy Nuclei (%),[1],66% and 56%
same,Population Hoechst High Intensity Objects (%),[1],1% and 4%
same,Population Membrane Permeable-Phenotype (%),[1],0% and 1%
same,Population Mitochondria Different-Phenotype (%),[1],4% and 6%
same,Population Mitotic Cells (%),[1],31% and 69%
same,Population Normal (%),[1],98% and 95%
same,Population Pyknosed Nuclei (%),[1],19% and 25%
same,Population Tubulin-Different-Phenotype (%),[1],29% and 37%
same,Total Cell Count,[1],97 and 163
same,Population Apoptotic (%),[2],56% and 33%
same,Population Healthy Nuclei (%),[2],70% and 25%
same,Population Hoechst High Intensity Objects (%),[2],5% and 4%
same,Population Membrane Permeable-Phenotype (%),[2],0% and 5%
same,Population Mitochondria Different-Phenotype (%),[2],11% and 0%
same,Population Mitotic Cells (%),[2],43% and 66%
same,Population Normal (%),[2],94% and 95%
same,Population Pyknosed Nuclei (%),[2],21% and 34%
same,Population Tubulin-Different-Phenotype (%),[2],25% and 35%
same,Total Cell Count,[2],145 and 82
same,Population Apoptotic (%),[3],62% and 34%
same,Population Fragmented Nuclei (%),[3],15% and 14%
same,Population Healthy Nuclei (%),[3],67% and 62%
same,Population Hoechst High Intensity Objects (%),[3],2% and 5%
same,Population Membrane Permeable-Phenotype (%),[3],0% and 3%
same,Population Mitochondria Different-Phenotype (%),[3],4% and 3%
same,Population Mitotic Cells (%),[3],37% and 65%
same,Population Normal (%),[3],97% and 94%
same,Population Pyknosed Nuclei (%),[3],17% and 23%
same,Population Tubulin-Different-Phenotype (%),[3],38%
same,Total Cell Count,[3],95 and 158
same,Population Apoptotic (%),[4],69% and 27%
same,Population Healthy Nuclei (%),[4],68% and 27%
same,Population Hoechst High Intensity Objects (%),[4],7% and 5%
same,Population Membrane Permeable-Phenotype (%),[4],0% and 5%
same,Population Mitochondria Different-Phenotype (%),[4],11% and 10%
same,Population Mitotic Cells (%),[4],30% and 72%
same,Population Normal (%),[4],92% and 94%
same,Population Pyknosed Nuclei (%),[4],18% and 26%
same,Population Tubulin-Different-Phenotype (%),[4],29% and 36%
same,Total Cell Count,[4],149 and 73
same,Population Apoptotic (%),[5],60% and 61%
same,Population Fragmented Nuclei (%),[5],19% and 24%
same,Population Healthy Nuclei (%),[5],64% and 54%
same,Population Hoechst High Intensity Objects (%),[5],4% and 0%
same,Population Membrane Permeable-Phenotype (%),[5],1% and 4%
same,Population Mitochondria Different-Phenotype (%),[5],5% and 10%
same,Population Mitotic Cells (%),[5],40% and 38%
same,Population Normal (%),[5],95% and 99%
same,Population Pyknosed Nuclei (%),[5],16% and 20%
same,Population Tubulin-Different-Phenotype (%),[5],28% and 42%
same,Total Cell Count,[5],93 and 154
same,Population Apoptotic (%),[6],61% and 71%
same,Population Healthy Nuclei (%),[6],71% and 31%
same,Population Hoechst High Intensity Objects (%),[6],7% and 3%
same,Population Membrane Permeable-Phenotype (%),[6],1% and 0%
same,Population Mitochondria Different-Phenotype (%),[6],10% and 0%
same,Population Mitotic Cells (%),[6],38% and 28%
same,Population Normal (%),[6],92% and 96%
same,Population Pyknosed Nuclei (%),[6],13% and 18%
same,Population Tubulin-Different-Phenotype (%),[6],34% and 62%
same,Total Cell Count,[6],145 and 79
